Published values from different studies.
Target: Fibroblast growth factor receptor 2 (FGFR2, Homo sapiens, UniProt P21802)

SMILES | assay | setting | quantity | result
CO[C@@H]1[C@H](N(C)C(=O)c2ccccc2)C[C@H]2O[C@]1(C)n1c3ccccc3c3c4c(c5c6ccccc6n2c5c31)C(=O)NC4 | enzyme activity, inhibitor | 1 µM | inhibition | 42%
COc1ccc2oc(-c3ccc4nc(N)oc4c3)c/c(=N\c3ccccc3NC(=O)CCN)c2c1 | binding | 1 µM | remaining binding | 95%
Cc1ccc(NC(=O)c2ccnc(C(F)(F)F)c2)cc1-c1cc(OCCO)nc(N2CCOCC2)c1 | binding, competition with immobilised ligand | 1 µM | remaining binding | 91%
C1=C/COCc2cc(ccc2OCCN2CCCC2)Nc2nccc(n2)-c2cccc(c2)COC/1 | binding | 0.1 µM | remaining binding | 94%
C=CC(=O)N1CCC([C@@H]2CCNc3c(C(N)=O)c(-c4ccc(Oc5ccccc5)cc4)nn32)CC1 | cell-free assay | 1 µM | inhibition | 14%
N#Cc1ccc(NC(=O)Nc2ccccc2)cc1 | cell-free assay, competition with immobilised ligand | 25 µM | remaining binding | 100%
CC(C)S(=O)(=O)c1ccc2nccc(Nc3ccc4sc(C5CCCC5)nc4c3)c2c1 | enzyme activity, inhibitor | 1 µM | activity vs control | 110%
CN1CCN(C(=O)c2ccc(NC(=O)Nc3ccc(N(C)c4ccnc(Nc5ccc(CS(C)(=O)=O)cc5)n4)cc3)cc2)CC1 | binding, competition with immobilised ligand | 1 µM | remaining binding | 99%
CCCCC(=O)Nc1ccc(-c2ccc3ncn(CCC)c(=O)c3c2)cn1 | binding, competition with immobilised ligand | 0.5 µM | remaining binding | 86%
